Bioassay records as filed in PubChem BioAssay.
A selection: hits, their analogues and other compounds. The true share with any hit is near 29%.
CYP2C19 inhib: blockers of cytochrome P450 2C19 activity – biochemical, luminescence, ADME assay, primary screen; P33261; CYP2C19 Supersomes, luciferin-H EGE luminescence, 30 min; inhibition, % at 5 µM; 96,000 compounds, 21% hits; AID 778, 2007;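 active = CYP2C19 inhibition above a set limit at 5 µM in the primary screen, cut at about 50% in these data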
Target sequence (P33261 whole entry, looked up): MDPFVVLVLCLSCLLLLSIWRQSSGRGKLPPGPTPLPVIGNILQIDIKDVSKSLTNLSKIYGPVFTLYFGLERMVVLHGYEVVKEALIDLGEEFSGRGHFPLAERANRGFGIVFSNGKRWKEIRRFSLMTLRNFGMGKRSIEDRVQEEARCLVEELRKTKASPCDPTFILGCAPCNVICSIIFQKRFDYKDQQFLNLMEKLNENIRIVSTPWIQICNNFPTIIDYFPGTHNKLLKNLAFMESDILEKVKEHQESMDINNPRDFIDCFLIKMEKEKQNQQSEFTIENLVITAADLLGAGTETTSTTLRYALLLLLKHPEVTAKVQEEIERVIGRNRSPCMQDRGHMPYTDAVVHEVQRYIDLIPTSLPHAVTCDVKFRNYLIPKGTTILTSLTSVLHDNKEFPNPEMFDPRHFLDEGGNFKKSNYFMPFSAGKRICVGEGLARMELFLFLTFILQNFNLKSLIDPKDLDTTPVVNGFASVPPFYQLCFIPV
CYP2C9 act: human CYP2C9 activators, primary screen, biochemical, luminescence | recombinant CYP2C9, luciferin-H conversion; hits give high values; factor 1 = untreated enzyme, 0 = blocked | activation factor at 5 µM | 96,000 compounds, 1.4% hits | AID 1024, 2008;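 active = activation factor of 2 or more for CYP2C9 at a 5 µM dose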
CYP2C9 inhib: blockers of cytochrome P450 2C9 activity – biochemical, luminescence, ADME assay, primary screen; P11712; CYP2C9 Supersomes, luciferin-H conversion; inhibition, % at 5 µM; 96,000 compounds, 20% hits; AID 777, 2007;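 active = blocking of liver enzyme CYP2C9 beyond about 50% at 5 µM, limit read from the data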
CYP2C19 act: human CYP2C19 activators, primary screen, biochemical, luminescence; activation factor at 5 µM; recombinant CYP2C19, luciferin-H EGE luminescence; hits give high values; 0 = fully inhibited enzyme, 1 = untreated enzyme; AID 1025, 2008; 96,000 tested, under 10 active; Cytochrome P450 2C19 (Homo sapiens), P33261;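 active = activation factor of at least 2 at 5 µM in the primary screen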
Ecoli tolC: growth inhibitors of E. coli tolC mutant, primary screen, strain BW25113 ΔtolC::kan, 384-well; OD615; growth inhibition, % at 10 µM (by protocol); 65,000 compounds, 2.2% hits;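 active = growth inhibition at or above a cutoff equal to the mean over every tested compound plus 3 SD, cut at about 60% in these data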;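 also: growth measured after 20 h incubation at 37 °C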
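System: E. coli ΔtolC::kan strain BW25113; Buffer or medium: LB broth supplemented with 50 µg/mL kanamycin; Compound: 10 µM final, single dose; Incubation: bacterial growth with compound for 20 h at 37 °C; Signal: A615 absorbance measurement; Evaluation: growth inhibition in percent.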
E coli WT exp: growth inhibitors of wild-type E. coli, primary screen, strain BW25113, expanded library, OD600 | 98,000 compounds, 0.15% hits | OD600 absorbance | growth inhibition, % at 100 µM;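 active = growth inhibition above about 50% at one test dose, limit read from the data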;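 also: growth measured after 20 h incubation at 37 °C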
Large screens that a line does not name were inactive.

COc1ccc(SCc2noc(C(=O)NC(C)C)c2C(=O)O)cc1	none (no result: Ecoli tolC)
COC(=O)Cn1cnc(=O)c(C#N)c1/C=C/N(C)C	none
CCOc1ccccc1NC1c2ccccc2C(=O)N1c1cccnc1 (stereo not drawn)	CYP2C19 inhib 52
CCN(CC)S(=O)(=O)c1ccc(NC(=O)Cn2c(=O)oc3ccccc32)cc1	none
N#Cc1cc2c(=O)n3ccccc3nc2n(CCCN2CCOCC2)c1=O	CYP2C19 inhib 69.0
O=C(c1ccco1)N1CCN(S(=O)(=O)Cc2ccc(Cl)cc2)CC1	CYP2C19 inhib 78
CCOC(=O)C1CCN(C(=O)c2ccc(SC)cc2OC)CC1	CYP2C19 inhib 99
CCOC(=O)N1N=C(c2ccc(C)cc2)CC1(O)C(F)(F)F (stereo not drawn)	CYP2C19 inhib 58.9 (no result: Ecoli tolC)
COc1cc(C(=O)COC(=O)Cc2cnc3sccn23)cc(OC)c1OC	none
CCN(CC)CCNC(=O)Cn1nc(Cc2cccnc2)c2ccccc2c1=O	none
Cn1c(SCC(=O)Nc2ccccc2F)nnc1-c1cc2ccccc2o1	none (no result: Ecoli tolC)
O=C(c1ccncc1)N(Cc1cc2ccccc2[nH]c1=O)C1CCCCC1	CYP2C19 inhib 90, CYP2C9 inhib 74
COc1ccc(-n2cnnc2SCC(=O)N(C)C2CCS(=O)(=O)C2)cc1 (stereo not drawn)	none
C=CCc1cccc(/C=N/c2ncccc2O)c1O	none
O=C(Nc1ccc2oc(=O)ccc2c1)c1cccnc1Cl	none (no result: CYP2C19 inhib, CYP2C9 act, CYP2C9 inhib, CYP2C19 act, Ecoli tolC)
CC(=O)N1CCN(c2ccc(NC(=O)c3ccccc3Br)cc2Cl)CC1	none (no result: CYP2C19 inhib, CYP2C9 act, CYP2C9 inhib, CYP2C19 act)
COCc1cc(=O)n2[nH]c(-c3ccccc3)cc2n1	none
CC(OC(=O)CNC(=O)C12CC3CC(CC(C3)C1)C2)C(=O)Nc1ncc(Cl)cc1Cl (stereo not drawn)	CYP2C19 inhib 54 (no result: Ecoli tolC)
CCOc1ccccc1N1CCN(S(=O)(=O)c2ccc(Cl)s2)CC1	none
Cc1cc(=O)[nH]c(SCC(=O)O)c1C#N	none (no result: Ecoli tolC)
N#CCCN(C(=O)Nc1ccccc1)c1ccccc1	CYP2C19 inhib 59.9
O=C(NCC(c1cccnc1)N1CCN(c2ccc(F)cc2)CC1)c1ccc(F)cc1 (stereo not drawn)	CYP2C19 inhib 81.0, CYP2C9 inhib 76.8
O=C(CCC(=O)c1ccc[nH]1)c1ccc(Cl)cc1	none
Cn1c(=O)c2c(nc(SCCCC#N)n2Cc2c(F)cccc2Cl)n(C)c1=O	CYP2C9 inhib 59.3
O=C1CC(Cc2ccccc2)C(=O)N1CCc1ccc2c(c1)OCO2 (stereo not drawn)	CYP2C19 inhib 85.8
Cc1ccc(NC(=O)C2CCCN2S(=O)(=O)c2ccc(F)cc2)c(C)c1 (stereo not drawn)	none
Cc1nn(C)c(C)c1NC(=O)Nc1cccc(C(F)(F)F)c1	none (no result: Ecoli tolC)
O=C(Cn1cnc2c(cnn2-c2ccc(Cl)cc2)c1=O)NCC1CCCO1 (stereo not drawn)	none
CCc1ccccc1NC(=O)CSC1=C(C#N)C(c2ccc(O)c(OC)c2)C2=C(CCCC2=O)N1 (stereo not drawn)	CYP2C9 inhib 56
COC(=O)c1ccc(C(=O)OC)c(NS(=O)(=O)c2ccc(NC(C)=O)cc2)c1	CYP2C19 inhib 62, CYP2C9 inhib 90
COc1ccc(-c2cc(C(=O)N3CCc4ccccc4C3)no2)cc1OC	Ecoli tolC 75
CCCCCCS(=O)Cc1ccccc1 (stereo not drawn)	CYP2C19 inhib 91
COc1ccc(-c2nn(-c3ccccc3)cc2C(=O)n2nnc3ccccc32)cc1	none (no result: Ecoli tolC)
CCOC(=O)c1ccc(-n2c(N)c(C(=O)NCC3CCCO3)sc2=S)cc1 (stereo not drawn)	CYP2C9 inhib 82.7 (no result: Ecoli tolC)
O=C(CN1C(=O)CCSc2ccccc21)Nc1ccc2c(c1)OCO2	CYP2C19 inhib 90.0, CYP2C9 inhib 70.4
CCn1nnc2sc3c(c2c1=O)CCC(C)C3 (stereo not drawn)	none (no result: Ecoli tolC)
CC1=CC(C)C2C(=O)N(CCCN(C)C)C(=O)C2C1 (stereo not drawn)	none
CCc1nc(N)c(C#N)c(-c2ccncc2)c1C	CYP2C19 inhib 100, CYP2C9 inhib 73
COc1ccc(OC)c(S(=O)(=O)N2CCC(C(=O)NCc3ccccc3OC)CC2)c1	CYP2C9 act 2.4
CCc1nc(C)cn1S(=O)(=O)c1cc(C)c(OC)c(C)c1C	CYP2C19 inhib 62 (no result: Ecoli tolC)
Cc1cccn2c(=O)c3cc(C(=O)NCCc4ccccc4)c(=N)n(CCCn4ccnc4)c3nc12	CYP2C19 inhib 55.1, CYP2C9 inhib 57.8 (no result: Ecoli tolC)
C=CCn1c(NCc2cc(C)ccc2O)nc2ccccc21	CYP2C19 inhib 84.8, CYP2C9 inhib 63.6
Cc1cccc(Cn2cnc3c(nnn3Cc3ccc(F)cc3)c2=O)c1	CYP2C19 inhib 58, CYP2C9 act 2.5
O=C(Cn1ncc2c1-c1ccccc1OC2)N1CCN(Cc2ccc3c(c2)OCO3)CC1	CYP2C9 inhib 68
O=C(CSCc1ccc(Cl)cc1)c1ccco1	CYP2C19 inhib 73, CYP2C9 inhib 58
O=C(C1CCC1)N1CCc2cc(S(=O)(=O)N3CCc4ccccc4C3)ccc21	none (no result: CYP2C19 inhib, CYP2C9 act, CYP2C9 inhib, CYP2C19 act, E coli WT exp)
COCCNc1oc(COc2cccc(C)c2)nc1C#N	CYP2C19 inhib 57
CCN1CCN(C(=O)C2CCC(CNS(=O)(=O)c3ccccc3)CC2)CC1 (stereo not drawn)	none (no result: Ecoli tolC)
CN1CCN(CCCNC(=O)c2cc3c(-c4ccc(Cl)cc4)nn(C)c3s2)CC1	none
Cc1ccc(C(=O)OCC(=O)Nc2sccc2C(N)=O)cc1NC(=O)c1ccco1	CYP2C9 inhib 94 (no result: Ecoli tolC)
CCCCC1(C)OC(=O)C(=Cc2ccc(N(C)C)cc2)C(=O)O1 (stereo not drawn)	none (no result: Ecoli tolC)
Cc1ccc(C(=O)C2=C(O)C(=O)N(CCCN(C)C)C23C(=O)N(C)c2ccccc23)o1 (stereo not drawn)	none (no result: E coli WT exp)
CCc1ccc(NC(=O)CCn2ccnc2C)cc1	CYP2C19 inhib 83, CYP2C9 inhib 68 (no result: Ecoli tolC)
c1ccc2c(c1)ncn2-c1ncnc2sc3c(c12)CCCC3	CYP2C19 inhib 69.9 (no result: Ecoli tolC)
O=c1cc(CSc2nc3ccccc3[nH]2)c2ccccc2[nH]1	none (no result: Ecoli tolC)
COC(=O)Cc1c(C)nc2nc(NCc3ccccc3OC)[nH]n2c1=O	none (no result: Ecoli tolC)
CCSC1=C(C#N)C(c2ccc3c(c2)OCO3)C2=C(CCCC2=O)N1 (stereo not drawn)	CYP2C19 inhib 85, CYP2C9 inhib 67 (no result: Ecoli tolC)
COc1cc(/C=N/n2cnnc2)ccc1OCc1ccccc1	CYP2C19 inhib 70, CYP2C9 inhib 68 (no result: Ecoli tolC)
O=C(COn1nnc2ccc(Cl)cc21)NCc1ccccc1	none
CCN(CC)c1ncnc2ccc(Br)cc12	none (no result: Ecoli tolC)
CC(C)=C1C2CCC1C1C(=O)N(NC(=O)COc3ccc(C(C)(C)C)cc3)C(=O)C21 (stereo not drawn)	none (no result: Ecoli tolC)
O=C(CCC1COc2ccccc2O1)Nc1ncccc1O (stereo not drawn)	CYP2C19 inhib 64.3
COc1ccc(N(CC(=O)Nc2ccc(S(=O)(=O)N3CCCC3)cc2)S(C)(=O)=O)cc1OC	none (no result: CYP2C19 inhib, CYP2C9 act, CYP2C9 inhib, CYP2C19 act)
